Laboratory results: ChEMBL document CHEMBL3286377, “Microwave-assisted synthesis of C-8 aryl and heteroaryl inosines and determination of their inhibitory activities against Plasmodium falciparum purine nucleoside phosphorylase” (Eur J Med Chem, 2014)
Activity calls are given as the source filed them. The calls are words filed in the database; no cut-off is given here.

Columns and labels:
[1] = test system: Coxsackievirus B4; test: Antiviral activity against Coxsackievirus B4 assessed as inhibition of virus-induced cytopathicity at 100 uM by cell-based assay; type: functional, organism-based
How it was run: (§1)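 Confluent HEL, Vero, HeLa or MDCK monolayers were infected with 100 CCID50 of virus in the presence of varying compound concentrations. Activity is expressed as EC50, the concentration that halves virus-induced cytopathicity.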

[2] = test system: Human respirovirus 3; test: Antiviral activity against Parainfluenza virus 3 assessed as inhibition of virus-induced cytopathicity at 100 uM by cell-based assay; type: functional, organism-based; how it was run: as §1
[3] = test system: Influenza A virus; test: Antiviral activity against Influenza A virus H1N1 assessed as inhibition of virus-induced cytopathicity at 100 uM by cell-based assay; type: functional, organism-based
How it was run: (§2)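 Inhibition of virus-induced cytopathicity in confluent cell monolayers (HEL, Vero, HeLa or MDCK cells), tested at varying compound concentrations with 100 µM the level assessed. Cytopathicity was scored once it was complete in untreated virus-infected controls. Activity is expressed as EC50, the concentration reducing virus-induced cytopathicity by 50%.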

[4] = test system: Influenza A virus H3N2; test: Antiviral activity against Influenza A virus H3N2 assessed as inhibition of virus-induced cytopathicity at 100 uM by cell-based assay; type: functional, organism-based; how it was run: as §2
[5] = test system: Mammalian orthoreovirus 1; test: Antiviral activity against Reovirus 1 assessed as inhibition of virus-induced cytopathicity at 100 uM by cell-based assay; type: functional; how it was run: as §1
[6] = test system: Sindbis virus; test: Antiviral activity against Sindbis virus assessed as inhibition of virus-induced cytopathicity at 100 uM by cell-based assay; type: functional, organism-based; how it was run: as §1
[7] = test system: Punta Toro virus; test: Antiviral activity against Punta Toro virus assessed as inhibition of virus-induced cytopathicity at 100 uM by cell-based assay; type: functional, organism-based; how it was run: as §1
[8] = test system: Influenza B virus; test: Antiviral activity against Influenza B virus assessed as inhibition of virus-induced cytopathicity at 100 uM by cell-based assay; type: functional, organism-based; how it was run: as §2
[9] = test system: CCRF-CEM; test: Cytotoxicity against human CEM cells up to 100 uM; type: cell-based
[10] = test system: HEL; test: Cytotoxicity against HEL up to 100 uM; type: cell-based; settings: human
[11] = test system: HeLa; test: Cytotoxicity against human HeLa cells up to 100 uM; type: cell-based
[12] = test system: Vero; test: Cytotoxicity against African green monkey Vero cells up to 100 uM; type: cell-based; settings: chlorocebus sabaeus
[13] = test system: MDCK; test: Cytotoxicity against MDCK cells up to 100 uM; type: cell-based, Canis lupus familiaris; settings: dog
[14] = test system: Plasmodium falciparum; test: Inhibition of Plasmodium falciparum PNP expressed in Escherichia coli BL21(DE3) using inosine as substrate at 200 uM by spectrophotometric analysis
[15] = Hydrolytic stability of the compound in citrate buffer at 50 uM at pH 5 up to 24 hrs by HPLC analysis; type: physicochemical; settings: pH 5, 24 h
How it was run: (§3)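 A 5 mM DMSO stock was diluted to 50 µM final in phosphate (pH 7.4), citrate (pH 5.0) or trifluoroacetate (pH 1.2) buffer and incubated at 37 °C. Aliquots taken at 0, 0.5, 1, 4 and 24 h were analysed by reverse-phase HPLC. The mobile phase ran from 10 to 100% acetonitrile against water with 0.05% TFA over 20 min, at 1.0 mL/min.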

[16] = Hydrolytic stability of the compound in phosphate buffer at 50 uM at pH 7.4 up to 24 hrs by HPLC analysis; type: physicochemical; settings: pH 7.4, 24 h; how it was run: as §3
[17] = Half life of the compound in trifluoroacetate buffer at 50 uM at pH 1.2 by HPLC analysis; type: physicochemical; how it was run: as §3
[18] = test system: Human alphaherpesvirus 1; test: Antiviral activity against Herpes simplex virus type 1 KOS assessed as inhibition of virus-induced cytopathicity at 100 uM by cell-based assay; type: functional, organism-based; how it was run: as §1
[19] = test system: Human alphaherpesvirus 1; test: Antiviral activity against thymidine kinase-deficient ACV-resistant Herpes simplex virus type 1 KOS assessed as inhibition of virus-induced cytopathicity at 100 uM by cell-based assay; type: functional, organism-based
How it was run: (§4)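 Confluent HEL, Vero, HeLa or MDCK monolayers were infected with 100 CCID50 of virus in the presence of varying compound concentrations, with 100 µM the level assessed. Cytopathic effect was recorded once it was complete in untreated infected controls. EC50 is the concentration reducing virus-induced cytopathicity by 50%.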

[20] = test system: Human alphaherpesvirus 2; test: Antiviral activity against Herpes simplex virus type 2 Lyons assessed as inhibition of virus-induced cytopathicity at 100 uM by cell-based assay; type: functional, organism-based; how it was run: as §1
[21] = test system: Human alphaherpesvirus 2; test: Antiviral activity against Herpes simplex virus type 2 G assessed as inhibition of virus-induced cytopathicity at 100 uM by cell-based assay; type: functional, organism-based; settings: strain G; how it was run: as §1
[22] = test system: Vaccinia virus; test: Antiviral activity against Vaccinia virus Lederle assessed as inhibition of virus-induced cytopathicity at 100 uM by cell-based assay; type: functional, organism-based; settings: Orthopoxvirus vaccinia; how it was run: as §4
[23] = test system: Respiratory syncytial virus; test: Antiviral activity against Respiratory syncytial virus Long assessed as inhibition of virus-induced cytopathicity at 100 uM by cell-based assay; type: functional, organism-based; how it was run: as §1
[24] = test system: Vesicular stomatitis virus; test: Antiviral activity against Vesicular stomatitis virus assessed as inhibition of virus-induced cytopathicity at 100 uM by cell-based assay; type: functional, organism-based; how it was run: as §4

SMILES: O=c1[nH]cnc2c1nc(-c1cccnc1)n2[C@@H]1O[C@H](CO)[C@@H](O)[C@H]1O
- Activity [1]: inactive
- Activity [2]: inactive
- Activity [3]: inactive
- Activity [4]: inactive
- Activity [5]: inactive
- Activity [6]: inactive
- Activity [7]: inactive
- Activity [8]: inactive
- Activity [9]: Non-toxic
- Activity [10]: Non-toxic
- Activity [11]: Non-toxic
- Activity [12]: Non-toxic
- Activity [13]: Non-toxic
- inhibition [14]: inactive
- Stability [15]: Stable
- Stability [16]: Stable
- half-life at 50 µM [17]: 15 h
- Activity [18]: inactive
- Activity [19]: inactive
- Activity [20]: inactive
- Activity [21]: inactive
- Activity [22]: inactive
- Activity [23]: inactive
- Activity [24]: inactive
